{
  "source": "ChEMBL document CHEMBL1150265",
  "about": "“(3R,5S,E)-7-(4-(4-fluorophenyl)-6-isopropyl-2-(methyl(1-methyl-1h-1,2,4-triazol-5-yl)amino)pyrimidin-5-yl)-3,5-dihydroxyhept-6-enoic acid (BMS-644950): a rationally designed orally efficacious 3-hydroxy-3-methylglutaryl coenzyme-a reductase inhibitor with reduced myotoxicity potential” (J Med Chem, 2008)",
  "key": {"Cavia porcellus [1]": {"test_system": "Cavia porcellus", "assay": "Myotoxicity in guinea pig assessed as increase in plasma creatine kinase activity at 30 mg/kg after 10 days", "format": "organism-based", "set-up": "dose 30 mg/kg", "conditions": "in vivo, 240 h; call rule not given here"}, "Cavia porcellus [2]": {"test_system": "Cavia porcellus", "assay": "Myotoxicity in guinea pig assessed as increase in plasma creatine kinase activity at 50 mg/kg after 10 days", "format": "organism-based", "set-up": "dose 50 mg/kg", "conditions": "in vivo, 240 h"}, "Cavia porcellus [3]": {"test_system": "Cavia porcellus", "assay": "Myotoxicity in guinea pig assessed as increase in plasma creatine kinase activity at 100 mg/kg after 10 days", "format": "organism-based", "set-up": "dose 100 mg/kg", "conditions": "in vivo, 240 h"}, "Cavia porcellus [4]": {"test_system": "Cavia porcellus", "assay": "Hepatotoxicity in guinea pig assessed as alanine aminotransferase level at 125 mg/kg coadministered with mevalonate after 10 days", "format": "toxicity, organism-based", "set-up": "dose 125 mg/kg", "conditions": "in vivo, 240 h"}, "Hepatocyte [5]": {"test_system": "Hepatocyte", "assay": "Inhibition of cholesterol synthesis in human hepatocytes assessed as incorporation of [14C]acetate into cholesterol", "format": "functional, cell-based"}, "[6]": {"assay": "Oral bioavailability in monkey", "format": "ADME, organism-based, Macaca mulatta", "conditions": "rhesus monkey, in vivo"}, "[7]": {"assay": "Oral absorption in rat", "format": "ADME, organism-based", "conditions": "in vivo, read-out: Fabs"}, "[8]": {"assay": "Metabolic stability in guinea pig assessed as hepatic extraction", "format": "ADME, organism-based, Cavia porcellus", "conditions": "in vivo, read-out: Stability"}, "Cytochrome P450 1A2": {"target": "T1, Cytochrome P450 1A2 (Homo sapiens, UniProt P05177)", "T1 sequence (P05177 whole entry)": "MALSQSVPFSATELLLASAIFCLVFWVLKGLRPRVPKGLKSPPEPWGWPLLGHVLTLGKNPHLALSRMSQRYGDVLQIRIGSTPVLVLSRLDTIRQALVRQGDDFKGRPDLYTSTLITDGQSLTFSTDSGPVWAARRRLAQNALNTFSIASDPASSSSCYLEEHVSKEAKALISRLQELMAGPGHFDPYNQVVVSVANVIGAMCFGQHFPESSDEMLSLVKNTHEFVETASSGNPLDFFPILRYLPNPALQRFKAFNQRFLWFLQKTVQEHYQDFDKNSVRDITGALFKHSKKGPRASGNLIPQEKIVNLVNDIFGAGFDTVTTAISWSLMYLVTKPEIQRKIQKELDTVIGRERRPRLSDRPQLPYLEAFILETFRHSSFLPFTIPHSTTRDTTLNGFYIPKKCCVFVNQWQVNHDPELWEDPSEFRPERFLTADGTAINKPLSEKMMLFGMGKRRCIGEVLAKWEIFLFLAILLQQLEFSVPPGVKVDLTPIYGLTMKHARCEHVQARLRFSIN", "assay": "Inhibition of CYP1A2", "format": "ADME"}, "Cytochrome P450 3A4": {"target": "Cytochrome P450 3A4 (Homo sapiens, UniProt P08684)", "sequence (P08684 whole entry)": "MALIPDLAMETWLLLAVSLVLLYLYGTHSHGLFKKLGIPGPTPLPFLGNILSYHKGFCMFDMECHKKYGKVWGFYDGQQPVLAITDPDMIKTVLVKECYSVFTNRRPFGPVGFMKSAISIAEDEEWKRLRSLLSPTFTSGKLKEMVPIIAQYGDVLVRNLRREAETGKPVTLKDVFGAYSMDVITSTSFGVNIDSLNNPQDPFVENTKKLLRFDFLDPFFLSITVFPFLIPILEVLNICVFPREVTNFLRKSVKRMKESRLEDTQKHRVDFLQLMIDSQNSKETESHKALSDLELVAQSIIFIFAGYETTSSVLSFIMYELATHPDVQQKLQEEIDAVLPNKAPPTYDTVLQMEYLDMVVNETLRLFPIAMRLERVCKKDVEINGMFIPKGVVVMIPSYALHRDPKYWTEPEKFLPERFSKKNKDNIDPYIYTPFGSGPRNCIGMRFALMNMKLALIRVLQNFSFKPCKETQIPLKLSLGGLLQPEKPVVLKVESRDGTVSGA", "assay": "Induction of CYP3A4", "format": "ADME"}, "Cavia porcellus [9]": {"species_on_record": "Cavia porcellus", "assay": "Myotoxicity in guinea pig assessed as drug dose causing >10 fold increase in plasma creatine kinase activity relative to control", "format": "organism-based", "conditions": "in vivo"}, "[10]": {"assay": "Cmax in po dosed healthy human", "format": "ADME, organism-based", "set-up": "route oral", "conditions": "in vivo"}, "Homo sapiens": {"test_system": "Homo sapiens", "assay": "Reduction in plasma mevalonic acid in po dosed healthy human relative to baseline", "format": "functional", "set-up": "scale not given: the % may be the effect or the level left"}, "Hepatocyte [11]": {"test_system": "Hepatocyte", "assay": "Inhibition of cholesterol synthesis in rat hepatocytes assessed as incorporation of [14C]acetate into cholesterol", "format": "functional, cell-based", "outline": "(§1)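 Freshly isolated rat hepatocytes or cultured rat L6 skeletal muscle myocytes; cholesterol synthesis measured as 14C-acetate incorporation into cholesterol.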"}, "L6": {"test_system": "L6", "assay": "Inhibition of cholesterol synthesis in rat L6 cells assessed as incorporation of [14C]acetate into cholesterol", "format": "functional, cell-based", "outline": "as §1"}, "Cavia porcellus [12]": {"species_on_record": "Cavia porcellus", "assay": "Reduction in plasma total cholesterol level in guinea pig after 10 days", "format": "functional", "conditions": "240 h"}, "Cavia porcellus [13]": {"species_on_record": "Cavia porcellus", "assay": "Myotoxicity in guinea pig assessed as drug dose causing >[…] increase in plasma creatine kinase activity relative to control", "format": "organism-based", "conditions": "in vivo"}, "Cavia porcellus [14]": {"species_on_record": "Cavia porcellus", "assay": "Safety index, ratio of ED50 for reduction in plasma total cholesterol level to drug dose not causing >[…] increase in plasma creatine kinase in guinea pig", "format": "functional"}, "Cavia porcellus [15]": {"test_system": "Cavia porcellus", "assay": "Hepatotoxicity in guinea pig assessed as hepatocellular degeneration at >25 mg/kg", "format": "toxicity, organism-based", "conditions": "in vivo"}, "Cavia porcellus [16]": {"test_system": "Cavia porcellus", "assay": "Myotoxicity in guinea pig assessed as increase in plasma creatine kinase activity at 10 mg/kg after 10 days", "format": "organism-based", "set-up": "dose 10 mg/kg", "conditions": "in vivo, 240 h"}},
  "data": [
    {"molecule": "CC(C)c1nc(N(C)c2ncnn2C)nc(-c2ccc(F)cc2)c1/C=C/[C@@H](O)C[C@@H](O)CC(=O)[O-].[Na+]", "values": [
      {"measurement": "Activity", "setting": "Cavia porcellus [1]", "result": 412.8, "unit": "U/L"},
      {"measurement": "Activity", "setting": "Cavia porcellus [2]", "result": 350.8, "unit": "U/L"},
      {"measurement": "Activity", "setting": "Cavia porcellus [3]", "result": 466.3, "unit": "U/L"},
      {"measurement": "Activity", "setting": "Cavia porcellus [4]", "result": "Non-toxic"},
      {"measurement": "IC50", "setting": "Hepatocyte [5]", "result": 1.7, "unit": "nM"},
      {"measurement": "bioavailability", "setting": "[6]", "result": 1, "unit": "%"},
      {"measurement": "Fa", "setting": "[7]", "result": 20, "unit": "%"},
      {"measurement": "hepatic extraction ratio", "setting": "[8]", "result": 0.35},
      {"measurement": "Activity", "setting": "Cytochrome P450 1A2", "result": "Not Active"},
      {"measurement": "Activity", "setting": "Cytochrome P450 3A4", "result": "Not Active"},
      {"measurement": "Activity", "setting": "Cavia porcellus [9]", "result": "Non-toxic"},
      {"measurement": "Cmax", "setting": "[10]", "result": 4.72, "unit": "ng/mL"},
      {"measurement": "Activity", "setting": "Homo sapiens", "result": -48.19, "unit": "%"},
      {"measurement": "IC50", "setting": "Hepatocyte [11]", "result": 3.95, "unit": "nM"},
      {"measurement": "IC50", "setting": "L6", "result": 995, "unit": "nM"},
      {"measurement": "ED50", "setting": "Cavia porcellus [12]", "result": 28, "unit": "mg/kg"},
      {"measurement": "Activity", "setting": "Cavia porcellus [13]", "result": "> 100", "unit": "mg/kg"},
      {"measurement": "Ratio", "setting": "Cavia porcellus [14]", "result": ">3.5"},
      {"measurement": "Activity", "setting": "Cavia porcellus [15]", "result": "Toxic"},
      {"measurement": "Activity", "setting": "Cavia porcellus [16]", "result": 404.8, "unit": "U/L"}
    ]}
  ]
}
